Screening results as filed in PubChem.
In the library only some 3.3% were active in any assay of this set; here they are far more common.
SIAE primary: human SIAE inhibition, primary screen; actives 0.69% (n = 370,000); SIAE FP-Rh probe binding, fluorescence polarization; Q9HAT2; inhibition, % at 9.66 µM;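 active means inhibition above a cutoff: mean of compounds within the control limits plus 3 SD of those, cut at about 17% in these data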;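 further: 0% = plate median of compound wells and 100% = probe without SIAE protein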
rCAG binder: r(CAG) repeat RNA binding. TO-PRO-1 dye displacement fluorescence. inhibition, % at 3 µM. actives 1.3% (n = 370,000);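 active means inhibition above the plate cutoff, the mean of all test compounds on that plate plus 3 SD, cut at about 35% in these data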;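 further: 0% = DMSO alone and 100% = 100 µM mitoxantrone as full dye displacement; higher means more dye released from RNA so lower well fluorescence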
PRMT1 FP inh: blocks human protein arginine methyltransferase 1. Q99873. recombinant PRMT1, activity-based probe fluorescence polarization. inhibition, % at 2.79 µM. actives 1.3% (n = 370,000). AID 652257;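 active means inhibition above about 21% made by adding two undisclosed values, limit read from the data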
TCR-CD3 inh: human TCR-CD3 binding inhibition | TAMRA-labeled TCR probe fluorescence, biochemical | inhibition, % at 9.4 µM | actives 0.37% (n = 360,000) | AID 651800; in the data active means inhibition above about 19%;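 further: recombinant mutant TCR 2C K166C tagged with TAMRA read by polarization; 0% = receptor in buffer alone and 100% = receptor with positive control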
ABHD4 inh: inhibits mouse alpha/beta hydrolase domain 4 | Q8VD66 | purified mABHD4, FP-Rh probe fluorescence polarization | inhibition, % at 8.92 µM | actives 0.54% (n = 370,000) | AID 720543;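 active means inhibition exceeding the mean over every tested compound plus 3 SD, cut at about 30% in these data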;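 further: 0% = plate median of compound wells and 100% = S159A mutant with DMSO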
Target sequence (Q8VD66 whole entry, looked up, the tested form may be a part): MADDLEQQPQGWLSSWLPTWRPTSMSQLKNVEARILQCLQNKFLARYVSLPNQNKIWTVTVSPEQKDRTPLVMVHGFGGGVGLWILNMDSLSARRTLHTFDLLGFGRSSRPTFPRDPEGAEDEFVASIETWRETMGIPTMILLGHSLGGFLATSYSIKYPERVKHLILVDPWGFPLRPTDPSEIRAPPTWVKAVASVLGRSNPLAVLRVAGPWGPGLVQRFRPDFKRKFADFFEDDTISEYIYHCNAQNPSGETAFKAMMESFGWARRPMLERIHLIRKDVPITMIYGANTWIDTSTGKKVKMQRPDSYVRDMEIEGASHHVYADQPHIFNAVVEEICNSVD
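system = mouse ABHD4 enzyme, wild type | medium = HEPES pH 7.0, NaCl, Pluronic buffer | also added = FP-Rh probe | incubation = Enzyme–compound pre-incubation 45 min, then probe 60 min, both 25 °C | technique = fluorescence polarization, excitation 525 nm, emission 598 nm, BODIPY TMR filters | controls = S159A mutant high control, sample median low control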
PRMT1 inh conf: confirmation of human PRMT1 inhibitors; inhibition, % at 2.79 µM; actives 42% (n = 3,300); shares compounds with PRMT1 FP inh; recombinant His-PRMT1, activity-based probe fluorescence polarization; AID 687036;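 active means mean inhibition across replicates above the hit cutoff derived for the earlier primary screen, cut at about 22% in these data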
Active calls of the source: *.

Screening CCCCN(C)C(=O)c1sc(=O)n(Cc2ccccc2C#N)c1C returned SIAE primary 8, rCAG binder 0, PRMT1 FP inh -2, TCR-CD3 inh 0 and ABHD4 inh 0.
For CCOC(=O)C1CCCN(S(=O)(=O)c2ccc3c(c2)NC(=O)CO3)C1 (stereo unspecified) the results were SIAE primary 0, rCAG binder -3, PRMT1 FP inh 5, TCR-CD3 inh 2 and ABHD4 inh 4.
For CCCC/C=C1/[C@H](c2ccc(Cl)cc2)N(Cc2ccc3c(c2)OCO3)C2=N[C@H](c3ccccc3)CC(=O)N21 the results were SIAE primary 2, rCAG binder 10, PRMT1 FP inh 6 and ABHD4 inh 1.
Screening O=c1c2ccccc2nc(N2CCN(c3ccccc3)CC2)n1Cc1ccccc1 returned SIAE primary 2, rCAG binder 1, PRMT1 FP inh 74*, TCR-CD3 inh 8, ABHD4 inh -9 and PRMT1 inh conf 3.
Screening c1coc(C2Nc3ccccc3-c3nc4ccccc4n32)c1 (stereo unspecified) returned SIAE primary -53, rCAG binder 25, PRMT1 FP inh 45*, TCR-CD3 inh -6, ABHD4 inh -56 and PRMT1 inh conf -1.
Screening O=c1oc2c(CN3CCCCC3)c(O)ccc2cc1-c1nc2ccccc2[nH]1 returned SIAE primary 1, rCAG binder -15, PRMT1 FP inh 16, TCR-CD3 inh 6 and ABHD4 inh 5.
For O=C(OCc1cn(Cc2cc(F)ccc2F)nn1)N1CCOCC1 the results were SIAE primary -6, rCAG binder 4, PRMT1 FP inh 4 and ABHD4 inh 0.
`O=C(O)C1C2C=CC(O2)C1C(=O)NCc1ccccc1Br` (stereo unspecified) gave SIAE primary -2, rCAG binder 0, PRMT1 FP inh 30*, TCR-CD3 inh 2, ABHD4 inh -11 and PRMT1 inh conf 2.
Screening CCCCC(=O)Nc1ccc(C(=O)NCC2COc3ccccc3O2)cc1 (stereo unspecified) returned SIAE primary -3, rCAG binder 1, PRMT1 FP inh 0 and ABHD4 inh -5.
`CC(C)CNc1cccc2c1S(=O)(=O)N(Cc1cn(Cc3ccc(F)cc3)nn1)Cc1ccccc1O2` gave SIAE primary 1, rCAG binder 8, PRMT1 FP inh 1 and ABHD4 inh 22.
CC(=O)c1ccc(OC(=O)CCc2nc3ccccc3s2)cc1 was read as SIAE primary 7, rCAG binder 3, PRMT1 FP inh 75*, TCR-CD3 inh -1, ABHD4 inh 2 and PRMT1 inh conf 27*.
`COc1ccc(-n2c(SCC(=O)Nc3ccccc3-c3ccccc3)nnc2-c2ccco2)cc1` gave SIAE primary 4, rCAG binder 3, PRMT1 FP inh 4 and ABHD4 inh -6.
Cc1c(Cc2ccccc2)sc(NC(=O)Cc2ccccc2)c1C(N)=O was read as SIAE primary -1, rCAG binder 10, PRMT1 FP inh 29*, TCR-CD3 inh -2, ABHD4 inh -12 and PRMT1 inh conf 3.
For Cc1ccc(C)c(NC(=O)CN(C)C(=O)c2ccccc2OCc2ccccc2Cl)c1 the results were SIAE primary -5, rCAG binder -5, PRMT1 FP inh -6, TCR-CD3 inh 3 and ABHD4 inh -8.
`Cc1cc(C)c(NC(=O)COC(=O)C2=COCCO2)c(C)c1` gave SIAE primary 6, rCAG binder 2, PRMT1 FP inh -2, TCR-CD3 inh 5 and ABHD4 inh -2.
For O=C1NC(Cc2ccccc2)c2nc3ccc(Cl)cc3c(=O)n2-c2ncccc21 (stereo unspecified) the results were SIAE primary 9, rCAG binder 6, PRMT1 FP inh -3, TCR-CD3 inh -4 and ABHD4 inh -1.
Screening O=C(O)C(Cc1ccccc1)N1C(=O)C=CC1=O (stereo unspecified) returned SIAE primary -8, rCAG binder -1, PRMT1 FP inh 52*, TCR-CD3 inh -2, ABHD4 inh 6 and PRMT1 inh conf 64*.
Screening FC(F)(F)c1ccccc1Cc1c(-c2ccccc2)nc2ccc(Cl)cn12 returned SIAE primary -2, rCAG binder 17, PRMT1 FP inh 2, TCR-CD3 inh -3 and ABHD4 inh 18.
`O=c1c2ccc(F)cc2nc2sc(Nc3ccc4c(c3)CCC4)nn12` gave SIAE primary 2, PRMT1 FP inh 2 and ABHD4 inh 4.
Screening Cc1ccc(C(=O)NCC(=O)NCC(=O)OCC(=O)c2ccc([N+](=O)[O-])cc2)cc1 returned SIAE primary 1, rCAG binder 4, PRMT1 FP inh 63*, TCR-CD3 inh 5, ABHD4 inh 5 and PRMT1 inh conf 43*.
`S=c1[nH]cc(-c2ccccc2)n1-c1ccccc1` gave SIAE primary -3, rCAG binder 2, PRMT1 FP inh 34*, TCR-CD3 inh -4, ABHD4 inh 2 and PRMT1 inh conf 12.
`COC(=O)c1c(NC(=O)CN2CCC3(O)CCCCC3C2c2ccc(OC)cc2OC)sc(C)c1C` (stereo unspecified) gave SIAE primary -9, rCAG binder 26, PRMT1 FP inh 30*, TCR-CD3 inh -8, ABHD4 inh -6 and PRMT1 inh conf 13.
Screening O=c1c([N+](=O)[O-])c(O)c2ccccc2n1Cc1ccccc1 returned SIAE primary 3, rCAG binder 5, PRMT1 FP inh 29*, TCR-CD3 inh 4, ABHD4 inh -1 and PRMT1 inh conf 6.
Screening C/C(C=NNC(=O)c1cc(-c2ccc(C)c(C)c2)n[nH]1)=C/c1ccco1 returned SIAE primary -18, rCAG binder 20, PRMT1 FP inh 10 and ABHD4 inh -21.
`O=c1[nH]c2ccccc2c(=O)c2ccccc12` gave SIAE primary -3, rCAG binder 1, PRMT1 FP inh 6, TCR-CD3 inh 2 and ABHD4 inh 4.
For O=C(Nc1ncc2c(n1)CC(c1ccco1)CC2=O)c1ccco1 (stereo unspecified) the results were SIAE primary 5, rCAG binder 2, PRMT1 FP inh 36*, TCR-CD3 inh -7, ABHD4 inh 12 and PRMT1 inh conf 4.
Screening CCc1cc2c(nc1CC)CCCN2S(=O)(=O)c1ccc(C#N)cc1 returned SIAE primary 7, rCAG binder 2, PRMT1 FP inh 59*, TCR-CD3 inh -1, ABHD4 inh 2 and PRMT1 inh conf 52*.
O=C(COc1ccccc1)N=C1SC2CS(=O)(=O)CC2N1CCc1ccccc1 (stereo unspecified) was read as SIAE primary -3, rCAG binder -1, PRMT1 FP inh 2, TCR-CD3 inh -4 and ABHD4 inh 2.
O=C(CCCc1nc2ccccc2s1)Nc1nccs1 was read as SIAE primary -3, rCAG binder 4, PRMT1 FP inh 41*, TCR-CD3 inh -4, ABHD4 inh -6 and PRMT1 inh conf 14.
